Laboratory results from ChEMBL document CHEMBL1135916, “Design, synthesis, and structure-activity relationship of pyridyl imidazolidinones: a novel class of potent and selective human enterovirus 71 inhibitors” (J Med Chem, 2002).
Where “and” joins values, the source holds several entries; their conditions need not be identical. Equal values may be shown once.

Columns and labels:
[1] = Selectivity index (W138/EV71) of the compound; assay type: functional
[2] = Selectivity index (RD/EV71) of the compound; assay type: functional
[3] = Selectivity index (D551/EV71) of the compound; assay type: functional
[4] = (§1) Cytotoxicity against human rhabdomyosarcoma (RD) cells; assay type: functional
[5] = tested on: Enterovirus A71; experiment: Inhibition concentration against EV-71; assay type: functional, organism-based; settings: Enterovirus A
[6] = tested on: Coxsackievirus; experiment: Inhibition concentration against coxsackie virus A9; assay type: functional, organism-based
Method in brief: (§2)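 Plaque reduction on Vero cell monolayers infected to give about 50-100 plaques per monolayer in virus control; test compound diluted into agar-medium overlay; 96 h at 35 °C, crystal violet staining, plaques counted. […] Triplicate well means, at least two experiments.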

[7] = tested on: Coxsackievirus; experiment: Inhibition concentration against coxsackie virus A10; assay type: functional, organism-based; method in brief: as §2
[8] = tested on: Coxsackievirus; experiment: Inhibition concentration against coxsackie virus A16; assay type: functional, organism-based; method in brief: as §2
[9] = Cytotoxicity against human normal skin fibroblast (W138) cells; assay type: cell-based
Method in brief: (§3)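 Test compound at various concentrations added to D551 (human normal skin fibroblast), WI38 (human normal lung fibroblast) or RD cells; incubated 96 h at 37 °C; cells harvested and viable cells counted by trypan blue staining. Triplicate, at least twice.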

[10] = tested on: Coxsackievirus; experiment: Inhibition concentration against coxsackie virus B4; assay type: functional, organism-based; method in brief: as §2
[11] = tested on: Coxsackievirus; experiment: Inhibition concentration against coxsackie virus B2; assay type: functional, organism-based; method in brief: as §2
[12] = tested on: Human alphaherpesvirus 2; experiment: Inhibition concentration against herpes simplex virus; assay type: functional, organism-based; method in brief: as §2
[13] = tested on: Enterovirus; experiment: Inhibition concentration against EV-71 (2231) genotype C; assay type: functional, organism-based; method in brief: as §2
[14] = tested on: unidentified influenza virus; experiment: Inhibition concentration against influenza B […]; assay type: functional, organism-based
Method in brief: (§4)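 Plaque reduction assay on Vero cell monolayers. Virus was added at a dose giving about 50-100 plaques per monolayer in virus controls. Compound was diluted into the agar-medium overlay, tested up to 25 µM. Plates were incubated 96 h at 35 °C, stained with crystal violet, and plaques counted.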

[15] = tested on: Enterovirus; experiment: Inhibition concentration against human rhinovirus 2; assay type: functional, organism-based; method in brief: as §2
[16] = tested on: Coxsackievirus; experiment: Inhibition concentration against coxsackie virus B3; assay type: functional, organism-based; method in brief: as §2
[17] = tested on: Enterovirus; experiment: Inhibition Concentration against enterovirus 68; assay type: functional, organism-based; method in brief: as §2
[18] = tested on: Enterovirus; experiment: Inhibition concentration against EV-71 (1743) genotype B; assay type: functional, organism-based; method in brief: as §2
[19] = tested on: Enterovirus; experiment: Inhibition concentration against EV-71 (BrCR) genotype A; assay type: functional, organism-based; method in brief: as §2
[20] = tested on: Enterovirus; experiment: Inhibition concentration against echovirus 9; assay type: functional, organism-based; method in brief: as §2
[21] = tested on: Coxsackievirus; experiment: Inhibition concentration against coxsackie virus B5; assay type: functional, organism-based; method in brief: as §2
[22] = tested on: Coxsackievirus; experiment: Inhibition concentration against coxsackie virus A24; assay type: functional, organism-based; method in brief: as §2
[23] = tested on: Coxsackievirus; experiment: Inhibition concentration against coxsackie virus B1; assay type: functional, organism-based; method in brief: as §2
[24] = Cytotoxicity against human normal skin fibroblast (D551) cells; assay type: cell-based; method in brief: as §3
[25] = tested on: Enterovirus; experiment: Inhibition concentration against echovirus 29; assay type: functional, organism-based; method in brief: as §2
[26] = tested on: Enterovirus; experiment: Inhibition concentration against human rhinovirus 14; assay type: functional, organism-based; method in brief: as §2
[27] = tested on: unidentified influenza virus; experiment: Inhibition concentration against influenza A (WSN); assay type: functional, organism-based; method in brief: as §4
[28] = tested on: Enterovirus; experiment: Inhibition concentration against EV-71 (2086) genotype C; assay type: functional, organism-based; method in brief: as §2
[29] = tested on: Coxsackievirus; experiment: Inhibition concentration against coxsackie virus B6; assay type: functional, organism-based; method in brief: as §2
[30] = as §1; assay type: functional; method in brief: as §3; remark: listed apart in the source
[31] = selectivity index of the compound; assay type: functional
[32] = W138 normal skin fibroblast cells
[33] = D551 normal skin fibroblast cells

## O=C1N(CCCCCOc2ccc(-c3ccc([N+](=O)[O-])cc3)cc2)CCN1c1ccncc1
[1]
  Selectivity index: > 169 and 212
[2]
  Selectivity index: > 76
[3]
  Selectivity index: > 169 and 200

## Cc1ccc(OCCCCCCN2CCN(c3ccncc3)C2=O)cc1
[4]; Homo sapiens, RD
  CC50: > 25 µM
[5]
  IC50: 6.36 µM

## O=C1N(CCCCCCOc2ccc(Br)cc2)CCN1c1ccncc1
[6]
  IC50: 0.77 µM
[1]
  Selectivity index: 161
[7]
  IC50: 5.88 µM
[8]
  IC50: > 25 µM
[4]; Homo sapiens, RD
  CC50: > 25 µM
[9]; [32]
  CC50: 50 µM
[2]
  Selectivity index: > 71
[10]
  IC50: > 25 µM
[11]
  IC50: > 25 µM
[12]
  IC50: > 25 µM
[13]
  IC50: 1.15 µM
[14]
  IC50: > 25 µM
[15]
  IC50: > 25 µM
[16]
  IC50: > 25 µM
[17]
  IC50: 2.13 µM
[18]
  IC50: 0.6 µM
[19]
  IC50: 1.26 µM
[3]
  Selectivity index: 148
[5]
  IC50: 0.35 µM
[20]
  IC50: 2.82 µM
[21]
  IC50: > 25 µM
[22]
  IC50: 0.55 µM
[23]
  IC50: 5.1 µM
[24]; [33]
  CC50: 46 µM
[25]
  IC50: > 25 µM
[26]
  IC50: 11.6 µM
[27]
  IC50: > 25 µM
[28]
  IC50: 0.31 µM
[29]
  IC50: > 25 µM

## O=C1N(CCCCCCCOc2ccc(Br)cc2)CCN1c1ccncc1
[4]; Homo sapiens, RD
  CC50: > 25 µM
[5]
  IC50: 0.56 µM

## O=C1N(CCCCCCOc2ccc(Br)cc2)CCN1c1ccnc(Cl)c1
[4]; Homo sapiens, RD
  CC50: > 25 µM
[5]
  IC50: > 25 µM

## O=C1N(CCCCCCOc2ccc(-c3ccoc3)cc2)CCN1c1ccncc1
[4]; Homo sapiens, RD
  CC50: > 25 µM
[5]
  IC50: 0.58 µM

## O=C1N(CCCCCCOc2ccc(Cl)cc2)CCN1c1cccnc1
[4]; Homo sapiens, RD
  CC50: > 25 µM
[5]
  IC50: 2.52 µM

## CC(C)(C)c1ccc(OCCCCCCN2CCN(c3cccnc3)C2=O)cc1
[4]; Homo sapiens, RD
  CC50: > 25 µM
[5]
  IC50: > 25 µM

## O=C1N(CCCCCCOc2ccc(Cl)cc2)CCN1c1ccccc1
[4]; Homo sapiens, RD
  CC50: > 25 µM
[5]
  IC50: 10.8 µM

## COc1ccc(OCCCCCCN2CCN(c3ccncc3)C2=O)c(Cl)c1
[4]; Homo sapiens, RD
  CC50: > 25 µM
[5]
  IC50: > 25 µM

## O=C1N(CCCCCCOc2ccc(C(F)(F)F)cc2)CCN1c1ccncc1
[6]
  IC50: 1.44 µM
[1]
  Selectivity index: 71
[7]
  IC50: 15.7 µM
[8]
  IC50: > 25 µM
[4]; Homo sapiens, RD
  CC50: > 25 µM
[9]; [32]
  CC50: 36 µM
[2]
  Selectivity index: > 43
[10]
  IC50: > 25 µM
[11]
  IC50: > 25 µM
[12]
  IC50: > 25 µM
[13]
  IC50: 1.35 µM
[14]
  IC50: > 25 µM
[15]
  IC50: > 25 µM
[16]
  IC50: > 25 µM
[17]
  IC50: 4.67 µM
[18]
  IC50: 0.75 µM
[19]
  IC50: 1.37 µM
[3]
  Selectivity index: 108
[5]
  IC50: 0.58 µM
[20]
  IC50: 2.61 µM
[21]
  IC50: > 25 µM
[22]
  IC50: 0.47 µM
[23]
  IC50: 5.6 µM
[24]; [33]
  CC50: 55 µM
[25]
  IC50: > 25 µM
[26]
  IC50: > 12.5 µM
[27]
  IC50: > 25 µM
[28]
  IC50: 0.51 µM
[29]
  IC50: > 25 µM

## O=C1N(CCCCCCOc2ccc(C(F)(F)F)cc2)CCN1c1ccncn1
[4]; Homo sapiens, RD
  CC50: > 25 µM
[5]
  IC50: > 25 µM

## O=C1N(CCCCCOc2ccc(-c3ccc(Cl)cc3)cc2)CCN1c1ccncc1 [listing 1 of 2 here]
[4]
  CC50: 12.5 µM
[9]
  CC50: 48 µM
[24]
  CC50: 13 µM

## O=C1N(CCCCCCOc2ccc(Cl)cc2)CCN1c1ccncc1
[4]; Homo sapiens, RD
  CC50: > 25 µM
[5]
  IC50: 1.5 µM

## O=C1N(CCCCCOc2ccc(Cl)cc2)CCN1c1ccncc1
[5]
  IC50: 1.35 µM
[30]
  CC50: > 25 µM

## O=C1N(CCCCCCOc2ccc(C(F)(F)F)cc2)CCN1c1ccccc1
[4]; Homo sapiens, RD
  CC50: > 25 µM
[5]
  IC50: 12 µM

## CSc1ccc(OCCCCCCN2CCN(c3ccncc3)C2=O)cc1
[5]
  IC50: 4.96 µM
[30]
  CC50: > 25 µM

## O=C1N(CCCCCCOc2ccc(F)cc2)CCN1c1ccncc1
[5]
  IC50: 3.01 µM
[30]
  CC50: > 25 µM

## O=C1N(CCCCCCOc2ccc(Br)cc2)CCN1c1cccnc1
[4]; Homo sapiens, RD
  CC50: > 25 µM
[5]
  IC50: 2.07 µM

## O=C1N(CCCCCOc2ccc(C(F)(F)F)cc2)CCN1c1ccncc1
[4]; Homo sapiens, RD
  CC50: 12.5 µM
[5]
  IC50: 1.35 µM

## O=C1N(CCCCCOc2ccc(-c3ccc(Cl)cc3)cc2)CCN1c1ccncc1 [listing 2 of 2 here]
[4]; Homo sapiens, RD
  CC50: 6.25 µM
[9]; [32]
  CC50: 32 µM
[5]
  IC50: 0.06 µM
[24]
  CC50: 6 µM

## O=C1N(CCCCCCOc2ccc(C(F)(F)F)cc2)CCN1c1cccnc1
[4]; Homo sapiens, RD
  CC50: > 25 µM
[5]
  IC50: 2.1 µM

## O=C1N(CCCCCOc2ccc(Cl)cc2)CCN1c1cccnc1
[4]; Homo sapiens, RD
  CC50: > 25 µM
[5]
  IC50: 4.65 µM

## O=C1N(CCCCCOc2ccc(-c3cccs3)cc2)CCN1c1ccncc1
[5]
  IC50: 0.58 µM
[30]
  CC50: > 25 µM

## O=C1N(CCCCCCOc2ccc(-c3cccs3)cc2)CCN1c1ccncc1
[9]; [32]
  CC50: 60 µM
[2]
  Selectivity index: > 83
[3]
  Selectivity index: 153
[5]
  IC50: 0.3 µM
[31]
  Selectivity index: 200
[24]; [33]
  CC50: 46 µM
[30]
  CC50: > 25 µM

## O=C1N(CCCCCCCOc2ccc(Cl)cc2)CCN1c1cccnc1
[4]; Homo sapiens, RD
  CC50: > 25 µM
[5]
  IC50: 1.43 µM
